Assay outcomes (PubChem)
GSK3A inh: blockers of GSK3A enzyme activity – biochemical, luminescence, cell-free homogeneous, HTS, primary screen. inhibition, % at 10 µM. Glycogen synthase kinase-3 alpha (Homo sapiens), P49840. GSK-3 alpha kinase, ADP-Glo luminescence, 60 min. 0.1% of 320,000 active;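 active = more than half of replicates show inhibition above 20%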;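 note: GST-tagged GSK-3 alpha with peptide substrate and 25 µM ATP; 0% = DMSO neutral wells and 100% = GW8510 positive control wells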
MEKK2 mut-MEK5: MEK5 binding signal on mutant MEKK2 PB1, primary screen, biochemical, multiplex bead flow cytometry, Alexa488-MEK5; AID 1530, 2009; 0.35% of 290,000 active; Alexa488-MEK5 binding to MEKK2 mutant; percent response, % at 10 µM; in the data active = percent response above about 24%, passing the limit was not always enough
STK33 kinase inh: inhibitors of purified STK33 kinase, primary screen, biochemical, ADP-Glo luminescence, homogeneous, cell-free; 0.073% of 320,000 active; MBP phosphorylation; inhibition, % at 10 µM; AID 2661, 2010;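 active = inhibition at or above 25%, using the most active replicate where run in duplicate; inactive = inhibition below 25%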
Target sequence (Q9BYT3 whole entry, looked up): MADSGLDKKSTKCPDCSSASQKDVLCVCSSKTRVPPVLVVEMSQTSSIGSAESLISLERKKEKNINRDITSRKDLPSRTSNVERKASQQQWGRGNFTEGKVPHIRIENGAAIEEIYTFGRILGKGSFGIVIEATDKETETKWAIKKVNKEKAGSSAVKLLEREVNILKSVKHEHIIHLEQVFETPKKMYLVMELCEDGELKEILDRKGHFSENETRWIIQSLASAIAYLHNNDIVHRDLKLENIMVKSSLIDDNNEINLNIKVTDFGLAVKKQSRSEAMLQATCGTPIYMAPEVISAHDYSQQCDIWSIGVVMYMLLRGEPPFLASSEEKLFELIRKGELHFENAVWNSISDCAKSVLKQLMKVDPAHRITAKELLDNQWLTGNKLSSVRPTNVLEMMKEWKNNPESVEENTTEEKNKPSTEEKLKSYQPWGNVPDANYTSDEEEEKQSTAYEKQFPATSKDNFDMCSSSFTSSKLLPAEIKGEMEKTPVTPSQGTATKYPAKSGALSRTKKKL
MEKK3 PB1 HTS: modulators of MEKK3-MEK5 PB1 binding, primary screen, biochemical, wildtype MEKK3, multiplex bead flow cytometry, Alexa488-MEK5 | binding response (% of control), % at 10 µM | 1.4% of 290,000 active | bead-based flow cytometry, Alexa488-MEK5 binding to MEKK3; actives lie on both sides; 0 = blocked by unlabeled MEK5, 100 = vehicle;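 active = binding response more than 3 SD above or below the average of its plate-row segment, actives on both sides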;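 note: Alexa488 bead fluorescence after subtracting the streptavidin-only scavenger bead signal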
MEKK2wt PB1 HTS: modulators of MEK5 binding to wildtype MEKK2, primary screen, biochemical, multiplex bead flow cytometry, Alexa488-MEK5 | Alexa488-MEK5 binding to MEKK2 WT; actives lie on both sides | Mitogen-activated protein kinase kinase kinase 2 (Homo sapiens), Q9Y2U5 | 1.1% of 290,000 active | binding response (% of control), % at 10 µM | AID 1531, 2009; in the data active = binding response below about 67% or above about 130%
GSK3B inh: human GSK3beta kinase inhibitors, primary screen, biochemical, cell-free homogeneous, HTS; AID 2097, 2009; GST-GSK3beta kinase, ADP-Glo luminescence, 60 min; hits give low values; 0.038% of 300,000 active; activity score (negative = inhibition), % at 10 µM;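 active = more than half of replicate wells score below -50%, meaning over 50% inhibition versus plate controls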;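 note: 0% = median DMSO wells and -100% = median GW8510 positive control wells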
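Test system: GST-fused GSK3beta enzyme, cell-free | Quantity: 1.6 ng GST-GSK3beta enzyme per well | Reagent: 25 µM ATP with peptide substrate | Schedule: 60 min enzyme reaction, room temperature | Signal: Luminescent ADP-Glo measurement of ADP formed | Read-out basis: Score relative to plate controls | Control set: DMSO and 20 µM GW8510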
An asterisk follows results filed as active; nt = no result shown; [ ] = dose if it differs, or a comment. Hits are enriched below; roughly 2.1% of the tested compounds scored in any of these assays.

SMILES	GSK3A inh	MEKK2 mut-MEK5	STK33 kinase inh	MEKK3 PB1 HTS	MEKK2wt PB1 HTS	GSK3B inh
CC(=O)NC(CCCNC(=S)NC1CCCCC1)C(=O)O (stereo not given)	-0.2	-1.0	0.1	101.0	96.0	2.5
Cc1cc(NC(=O)COC(=O)C2CC(=O)N(c3ccc(Cl)cc3)C2)no1 (stereo not given)	-1.9	0.0	-1.9	101.0	106.0	nt
O=C(CSc1c[nH]c2ccccc12)N1CCCc2ccccc21	-0.7	11.0	-1.0	108.0	111.0	1.8
Cc1occc1-c1nnc(SCC(=O)Nc2ccccc2)n1C	-2.3	3.0	-0.1	92.0	-13.0*	-5.8
CCN1CCN(CCCNC(=O)c2ccc(/C=C3/Oc4ccccc4N(Cc4cccc(C)c4)C3=O)cc2)CC1	0.6	34.0*	0.5	105.0	169.0*	-16.1
CC(=O)Nc1cc(NC(C)=O)cc(C(=O)OCC(=O)N(c2ccccc2)C2CCS(=O)(=O)C2)c1 (stereo not given)	3.7	nt	-0.6	nt	nt	nt
CCOC(=O)CN1C(=O)C(O)(CC(=O)c2cccc(OC)c2)c2ccccc21 (stereo not given)	-2.2	9.0	0.6	105.0	106.0	1.7
CCCC(=O)N(Cc1cccnc1)c1nc2c(OC)ccc(Cl)c2s1	-1.5	1.0	0.5	100.0	102.0	-1.2
COc1cccc2cc(C(C)OC(=O)Nc3ccc(C)cc3)oc12 (stereo not given)	-5.3	-3.0	-0.4	100.0	99.0	0.9
Cc1cnc(C(=O)NC(C)CCc2ccccc2)cn1 (stereo not given)	0.5	0.0	-5.1	100.0	97.0	1.6
Cc1cc(Nc2ncc(Cl)cc2Cl)n(-c2ccccn2)n1	nt	7.0	nt	104.0	110.0	1.2
CC1CCCC(C)N1C(=O)c1ccc2c(c1)S(=O)(=O)c1ccccc1C2=O (stereo not given)	-1.0	-26.0	0.7	0.0*[inhibitor]	-12.0*[inhibitor]	1.8
CC(C)=CCc1c(O)ccc2c1OC(c1ccc(O)c(O)c1)CC2=O (stereo not given)	76.0*	4.0	2.5	111.0	105.0	-50.2*
Oc1cccc(C(O)CNCc2ccc(OCc3ccc(Cl)cc3Cl)cc2)c1 (stereo not given)	-0.1	8.0	0.5	107.0	155.0*	-2.3
COc1cc(CNC2CCCC2)cc(OC)c1OC	2.1	1.0	1.4	101.0	97.0	-3.8
CCN(CC)c1ccc(/C=C/c2cc(-c3ccccc3)c3ccccc3n2)cc1	-0.9	2.0	-1.3	74.0*[inhibitor]	93.0	0.8
CCOc1cc(/C=C/C(=O)Nc2ccc(C(=O)NCCN(CC)CC)cc2)ccc1OCC(C)C	3.7	4.0	-0.6	122.0	138.0*	-1.6
CCOc1ccccc1-c1c2cc(O)c(=O)cc-2oc2cc(O)c(O)cc12	nt	51.0*	nt	137.0*	166.0*	nt
O=C(c1ccncc1)N1CCc2ccccc2C1	-1.0	-3.0	0.6	101.0	98.0	1.9
CC12CCC(C[N+](C)(C)C1)C2(C)C (stereo not given)	1.0	91.0*	-0.3	111.0	33.0*	2.6
CCOC(=O)c1ccc(NC(=O)C2C3CCCCC32)cc1 (stereo not given)	-0.9	7.0	-0.7	104.0	106.0	-0.6
CCOC(=O)C1C(=O)C=C(/C=C/c2ccc(N(C)C)cc2)CC1c1ccccc1 (stereo not given)	2.9	51.0*	-0.5	129.0	42.0*	-0.5
CCN1CCN(CCCNC(=O)c2ccc(/C=C3/Sc4ccccc4N(Cc4ccccc4F)C3=O)cc2)CC1	6.4	40.0	4.4	102.0	177.0*	2.5
